Screening data as filed in PubChem.
Most compounds without a hit are left out; they make up all but 3.5% or so of the library.
PglD inh = PglD (C. jejuni) enzyme inhibition; AID 602405; hit rate 0.098% among 360,000; inhibition, % at 12.5 µM; purified PglD enzyme, DTNB colorimetric CoA detection; in the data active means inhibition above about 16%, passing the limit was not always enough; inconclusive means no clear call, values can overlap the other calls
Ecoli rRNA inh = inhibits bacterial ribosomal RNA function over humanized ribosomes; hit rate 1.6% among 350,000; GFP signal change (wild-type ribosome), % (test concentration not listed); E. coli WT GFP vs humanized-ribosome RFP mutants, fluorescence, 24 h; active compounds read low; DMSO median 0, no signal -100;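 active means significant combined selectivity score with lowered wild-type GFP, culture density cut under 30%, mutant RFP and density less affected; inactive means any of these conditions unmet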
PGC1a acetyl inh = PGC1a acetylation modulation, inhibitor mode | U2OS PGC1a acetylation, AlphaScreen anti-acetyl-lysine; with virally co-expressed GCN5 acetyltransferase | inhibition, % at 15.6 µM | hit rate 0.17% among 350,000 | AID 651687;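 active means every replicate shows inhibition of at least 40%; inconclusive means mean inhibition at least 40% but some replicate below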;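 further: 0% = neutral control wells and 100% = positive control wells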
Env fusion inh = blocks HIV Env-driven cell-cell fusion. hit rate 1.1% among 360,000. inhibition, % at 12.3 µM. HeLa-JRFL Env/CEM21 cell fusion, luciferase. AID 651610;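 active means mean replicate inhibition score of at least 50 and every replicate individually at or above 50; inconclusive means only one of the two criteria met; inactive means mean below 50 and not all replicates reaching 50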;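 further: 0% = plate neutral controls and 100% = maraviroc near 300 nM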
FN deposition inh = fibronectin deposition inhibition; AH1F fibroblasts, Alexa488-fibronectin deposition fluorescence, overnight; inhibition, % at 12.6 µM; hit rate 0.086% among 350,000; AID 743247;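 active means mean inhibition across replicates of 30% or more, regardless of how many single replicates reach that level; inconclusive means mean under 30% yet at least half of replicates reach 30%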;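 further: positive control wells lacked labelled fibronectin entirely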
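Test system: AH1F fibroblast monolayer depositing Alexa488-labelled fibronectin into matrix. Input: 10000 cells per well. Technique: fluorescence, ex 485 nm, em 525 nm. Buffer or medium: DMEM plus 2% serum, read in PBS. Timing: 1 h cell adhesion before compound, then overnight fibronectin incubation. Compound: single dose, pinned. Read-out basis: inhibition from reduced deposited-fibronectin fluorescence.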
DENV2 CPE rescue = DENV2-induced cell death inhibition | DENV2-infected cells, cytopathic effect rescue, plate reader | CPE inhibition, % at 9.99 µM | hit rate 1.7% among 350,000; in the data active means CPE inhibition above about 20%, passing the limit was not always enough; inconclusive means no clear call, values can overlap the other calls; tested in BHK-21 cells;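 further: 0% = median of neutral control wells and 100% = median of positive control wells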
HepG2 tox = HepG2 cell cytotoxicity | 30 tested, under 10 active | activity change, negative = cytotoxicity, unspecified at 26 µM | HepG2 viability, ATP luminescence, 72 h | shares compounds with Ecoli rRNA inh;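 active means compounds whose fitted half-maximal signal-loss concentration is at most twice their highest valid dose; inconclusive means flat curve with 30 to 70% signal loss, or poor fit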
AID977621 = growth inhibition of wild-type GFP E. coli, dose response, H69 mutant RFP, cherry-pick. AID 977621. 1,900 tested, under 10 active. shares compounds with Ecoli rRNA inh. activity change, negative = inhibition at 50 µM. E. coli wild-type GFP strain growth, fluorescence, 24 h;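 active means Wild-type ribosome reporter drop at least double the humanized mutant ribosome reporter drop, growth loss under a set limit; inconclusive means no clear call, values can overlap the other calls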;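 further: wild-type GFP and H69 mutant RFP strains grown together 50/50 in each well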
AID977628 = E. coli growth inhibition, wild-type GFP versus h24 humanized RFP strain, dose response, h24 mutant RFP vs wild-type GFP, cherry-pick; shares compounds with Ecoli rRNA inh; E. coli WT GFP strain growth, fluorescence, 24 h; activity change, negative = inhibition at 50 µM; 1,900 tested, under 10 active; AID 977628;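 active means compound lowering the normal-ribosome reporter at least twice as much as the humanized-ribosome reporter, growth loss under a set limit; inconclusive means no clear call, values can overlap the other calls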;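 further: wild-type GFP and h24 humanized RFP strains co-cultured 1 to 1 per well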
The depositor's hits bear a star; ? = inconclusive; · = no result shown; [ ] = dose if it differs, or a comment.

SMILES	PglD inh	Ecoli rRNA inh	PGC1a acetyl inh	Env fusion inh	FN deposition inh	DENV2 CPE rescue	AID977621	AID977628	others
Cc1ccc(CC2C(=O)N(c3cc(Cl)ccn3)C(=O)C2C)cc1 (centres undefined)	·	-20*	·	-1	2	?	-20	?
O=C(C[n+]1ccn(-c2ccccc2)c1)c1ccc([N+](=O)[O-])cc1	-5	-22*	-4	0	7	7	·	-7.8
COc1ccc(S(=O)(=O)Nc2ccc3c(c2)CC(=O)N([C@H](C)CO)C[C@H](C)[C@@H](CN(C)C(=O)Nc2ccc(F)cc2)O3)cc1	-2	0	-6	-20[16.7 µM]	·	-10	·	·
O=C(/C=C/c1ccc(Cl)cc1)N(Cc1cccs1)C1CCS(=O)(=O)C1 (centres undefined)	-2	-20	5	15	-2	-3	·	·
CC(C)NC(=O)Nc1cccc2c1O[C@@H](CN(C)Cc1ccc(C(=O)Nc3ccccc3N)cc1)[C@@H](C)CN([C@H](C)CO)C2=O	·	5	1	·	-2	-11	·	·
C[C@@H]1CC=CC[C@@H](c2cccc(Cl)c2)NC(=O)[C@@H](C)N(C)C(=O)c2ccccc2O1 (mixture of isomers)	·	-56	·	·	5	·	·	·
COc1ccc([C@@H]2[C@@H]3C(=O)N(C(C)(C)C)C(=O)[C@@H]3[C@]3(Cc4ccc(Cl)cc4)C(=O)N(c4ccc(C)cc4)C(=O)N23)cc1	-8	13	·	29	6	-8	·	·
O=C1CSC(c2cccnc2)N1Cc1ccc(Cl)c(Cl)c1 (centres undefined)	·	-35*	·	8	-1	-2	·	-4.8
O=C(N/C(=C/c1ccc(Br)cc1)C(=O)N1CCCC1)c1cccs1	·	3	·	3	-4	?	·	·
Cc1ccccc1-c1ccc([C@@H]2[C@@H](CO)N3CCCCN(C(=O)Nc4ccc(F)cc4)C[C@@H]23)cc1	5	-38*	-8	·	·	-9	·	?
O=C1c2ccccc2CSc2c(O)cccc21	5	-31*	-4	1	2	6	-10	-11
Cc1ccccc1NC(=O)c1ccccc1N(C)S(=O)(=O)c1ccccc1	·	-19*	-5	-9	1	6	-21	?
c1ccc(-c2sc3ccccc3c2-c2ccc(OCCN3CCCCC3)cc2)cc1	1	-17*	2	12	0	-11	2.7	13
Cc1ccc([N+](=O)[O-])c(OCCn2cnc3ccccc32)c1	·	-20*	5	11	·	-1	-2.8	-6.6
C[C@@H]1CN(C)C(=O)c2ccccc2O[C@@H]1CN(C)C(=O)OC(C)(C)C	·	-3	·	·	-13	·	·	·
O=C(CSCc1ccc(Br)cc1)NCc1ccccn1	0	-19*	1	-18	·	-3	1.9	0.69
CC[C@H]1CC=CC[C@@H](C)Oc2ccccc2C(=O)N(C)[C@H](C)C(=O)N1 (mixture of isomers)	·	-4	·	·	1	·	·	·
C[C@H](CO)N1C[C@H](C)[C@H](CN(C)C(=O)Nc2ccc3c(c2)OCO3)Oc2ccc(NC(=O)Nc3ccc(F)cc3)cc2C1=O	·	-8	8	14[16.7 µM]	·	3	·	·
Cc1ccc([C@H]2C[C@H](O)[C@@H](n3cc(-c4ccc(F)cc4)nn3)CN2C(=O)c2cccs2)cc1	0	-16	-6	-27	-6	-2	·	·
CCN=C1NN=C(c2ccc(C)cc2)CS1	-3	-23*	12	·	·	-5	-10	-8.1
COc1ccc(CNc2nc(=S)[nH]c3cc(OC)c(OC)cc23)cc1	-4	6	-9	6	4	-2	·	·
Cc1cc(C)cc(-n2ncc3c2CCCC3NC(=O)c2cc(C)n(C)n2)c1 (centres undefined)	0	-3	-1	6	-4	?	·	·
CNC(=O)C[C@H]1CC[C@@H]2[C@H](COc3ccc(NC(=O)c4ccccc4F)cc3C(=O)N2C)O1	6	5	9	2[16.7 µM]	-4	0	·	·
CC1(CCC(=O)N2CCCC(N3CCN(c4ccc(F)cc4)CC3)C2)CC1 (centres undefined)	5	-25*	0	6	-3	-7	-3.1	?
